Data reported in PubChem BioAssay.
The source made the active and inactive calls.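 The calls were made as follows, unless noted: active = Her2 level under about 52% in both replicate screens, with viability over 70% of control (limit read from the data); inconclusive = Her2 under the limit in one screen only, or viability under 70%; inactive = Her2 level above the set limit.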

Legend:
[1] = Her2 expression decrease, cell viability multiplex – SKBR3 breast tumor cells, AlphaScreen, ATP viability, primary screen (AID 461); settings: SKBR3 Her2 protein level, 18-24 h, measured here: SKBR3 viability, ATP luminescence, at 10 µM;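 as to Her2 level: lower value means less Her2 protein in the cells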;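 as to viability: percent of carrier control wells set as 100% viability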
[2] = biological target: Receptor tyrosine-protein kinase erbB-2 (Homo sapiens) (UniProt P04626); test: as above; settings: 18-24 h, at 10 µM, stronger effect = lower value
[3] = reduced viability of SK-BR-3 breast cancer cells – cell-based, 24 h, human, pilot screen (AID 572;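 active = viability at or below 10% of carrier control in both of two separate runs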;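 also: compound exposure lasted between 18 and 24 h rather than exactly 24 h; 100% = carrier-treated control wells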); settings: SK-BR-3 viability, CellTiter-Glo luminescence, at 10 µM, stronger effect = lower value
[4] = HUVEC growth inhibition – cell-based, human, primary screen (AID 575;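 active = viability at or below 30% in both replicate assays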;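 also: 100% = median of untreated cell wells with 0.1% DMSO on each plate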); settings: HUVEC proliferation, CellTiter-Glo luminescence, 72 h; at 10 µM; stronger effect = lower value
Summary of the method: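 Material: primary human umbilical vein endothelial cells / Schedule: 72 h exposure, 37 °C, 5% CO2, 30 min RT equilibration / Signal: ATP-based CellTiter-Glo luminescent read / Read-out basis: percent of median DMSO-control luminescence / Control set: 32 DMSO-only cell-control wells (high), 32 MePR drug-control wells (low) per plate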

[5] = H69AR cell proliferation blockers – human, duplicate replicates, primary screen (AID 580;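 active = viability at or under a set limit in both replicates, limit being median viability minus 3 SD, cut at about 48% in these data, passing the limit was not always enough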;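 also: 100% = mean luminescence of untreated wells and 0% = no signal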); settings: H69AR lung tumor cells viability, ATP luminescence, 72 h; at 10 µM; stronger effect = lower value
[6] = MRP1 drug-resistance reversers in H69AR cells – cell-based, doxorubicin co-treatment, pilot screen (AID 601;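 active = viability loss from added drug above about 55%, and viability with drug at most 40%, in both replicates, limit read from the data, passing the limit was not always enough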); settings: CellTiter-Glo, 72 h, at 10 µM; for differential viability (reversal): stronger effect = higher value
[7] = yeast transport mutant growth inhibition pilot in 384-well plates, post-Golgi transport modulator project (AID 636; in the data active = inhibition above about 31%); settings: absorbance 615 nm, about 18 h, stronger effect = higher value
[8] = growth suppression of yeast trafficking mutant, preliminary HTS, modulators of trafficking downstream of Golgi apparatus project, 1536-format plate, OD 615 nm (AID 637; in the data active = inhibition above about 30%); settings: yeast transport mutant growth, absorbance 615 nm, 18 h; stronger effect = higher value
[9] = H69AR cells + 2 uM doxorubicin, measured here: viability with 2 uM doxorubicin, stronger effect = lower value
[10] = H69AR cells, compound alone cytotoxicity

Receptor tyrosine-protein kinase erbB-2 (Homo sapiens), sequence (P04626 whole entry, looked up): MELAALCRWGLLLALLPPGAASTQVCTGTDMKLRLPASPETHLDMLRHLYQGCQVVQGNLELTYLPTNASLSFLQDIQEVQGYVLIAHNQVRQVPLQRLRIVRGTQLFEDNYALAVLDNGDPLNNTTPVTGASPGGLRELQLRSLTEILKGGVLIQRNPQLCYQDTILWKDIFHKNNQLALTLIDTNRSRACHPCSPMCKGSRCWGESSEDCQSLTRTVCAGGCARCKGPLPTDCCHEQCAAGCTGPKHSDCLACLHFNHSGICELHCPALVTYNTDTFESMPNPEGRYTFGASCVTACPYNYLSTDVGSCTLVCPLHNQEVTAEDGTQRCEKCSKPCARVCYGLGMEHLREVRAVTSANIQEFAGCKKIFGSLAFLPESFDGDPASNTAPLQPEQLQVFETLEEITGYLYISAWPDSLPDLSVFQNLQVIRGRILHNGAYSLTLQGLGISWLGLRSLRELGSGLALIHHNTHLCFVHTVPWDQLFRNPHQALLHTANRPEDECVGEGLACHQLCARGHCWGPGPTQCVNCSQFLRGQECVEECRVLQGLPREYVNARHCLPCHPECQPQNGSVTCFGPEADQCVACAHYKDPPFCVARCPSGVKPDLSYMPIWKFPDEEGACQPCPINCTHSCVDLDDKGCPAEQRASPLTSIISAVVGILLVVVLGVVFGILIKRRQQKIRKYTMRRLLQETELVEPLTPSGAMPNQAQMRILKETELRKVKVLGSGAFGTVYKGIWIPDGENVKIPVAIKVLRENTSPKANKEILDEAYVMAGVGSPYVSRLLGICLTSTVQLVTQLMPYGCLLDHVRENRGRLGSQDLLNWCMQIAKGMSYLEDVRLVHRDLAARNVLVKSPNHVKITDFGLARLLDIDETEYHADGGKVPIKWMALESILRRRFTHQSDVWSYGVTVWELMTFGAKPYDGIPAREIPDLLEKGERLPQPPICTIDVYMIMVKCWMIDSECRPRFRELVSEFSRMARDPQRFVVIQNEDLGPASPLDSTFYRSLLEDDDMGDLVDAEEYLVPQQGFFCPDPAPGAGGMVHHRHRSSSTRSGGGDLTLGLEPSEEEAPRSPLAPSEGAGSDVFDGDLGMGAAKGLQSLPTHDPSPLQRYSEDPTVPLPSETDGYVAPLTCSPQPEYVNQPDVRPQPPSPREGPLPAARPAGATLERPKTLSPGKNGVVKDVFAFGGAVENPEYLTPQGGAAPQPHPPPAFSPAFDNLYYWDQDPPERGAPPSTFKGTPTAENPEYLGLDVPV

SMILES | viability [1] | Her2 level [2] | viability [3] | viability [4] | viability [5] | differential viability (reversal) ([6]; H69AR cells + 2 uM doxorubicin) | viability [6, 9] | viability [6, 10] | inhibition [7] | inhibition [8]
O=C(CN1C(=O)C2CC=C(Cl)CC2C1=O)Nc1ccc(C(=O)O)cc1 (stereo not given) | 127% | 101% (inactive) | 127% (inactive) | 99.1% (inactive) | 94.7% (inactive) | -0.64% (inactive) | 95.4% | 94.7% | -3.55% (inactive) | -0.16% (inactive)
Cc1cc(NC(=O)CSc2ccc(Cl)cc2)no1 | 88.5% | 114% (inactive) | 88.5% (inactive) | 91.3% (inactive) | 61% (inactive) | -10.7% (inactive) | 71.7% | 61% | -0.66% (inactive) | 22.3% (inactive)
COc1ccc(Cc2noc(-c3ccc(C)cc3)n2)cc1 | 91% | 131% (inactive) | 91% (inactive) | 90.1% (inactive) | 91.2% (inactive) | 14.9% (inactive) | 76.3% | 91.2% | 4.87% (inactive) | 45.8% (active)
O=C1c2ccccc2CN1CCNS(=O)(=O)c1ccc(Cl)cc1 | 104% | 92.5% (inactive) | 104% (inactive) | 98% (inactive) | 88% (inactive) | 3.27% (inactive) | 84.8% | 88% | -7.87% (inactive) | -0.63% (inactive)
CCOC(=O)C1CCN(c2c(N3CCCC(C(=O)OCC)C3)c(=O)c2=O)CC1 (stereo not given) | 103% | 119% (inactive) | 103% (inactive) | 97.1% (inactive) | 96.9% (inactive) | -3.29% (inactive) | 100% | 96.9% | 2.31% (inactive) | -2% (inactive)
Cc1cc(C(=O)CSc2nc3ccccc3[nH]2)c(C)n1C | 100% | 86% (inactive) | 100% (inactive) | 120% (inactive) | 94.4% (inactive) | 12.8% (inactive) | 81.6% | 94.4% | -4.93% (inactive) | -8.36% (inactive)
COc1ccc2nc(CC(C)(C)CC(=O)O)c[n+]([O-])c2c1 | 109% | 95.5% (inactive) | 109% (inactive) | 106% (inactive) | 99.2% (inactive) | 9.58% (inactive) | 89.6% | 99.2% | -2.7% (inactive) | 5.08% (inactive)
COc1ccc(Cn2nnnc2C(c2ccccc2OC)N2CCC(C(N)=O)CC2)cc1 (stereo not given) | 100% | 91% (inactive) | 100% (inactive) | 105% (inactive) | 85.4% (inactive) | 1.34% (inactive) | 84% | 85.4% | -5.73% (inactive) | 8.52% (inactive)
CCCn1c(SCC(=O)N2CCc3ccccc3C2)nc2c1c(=O)n(C)c(=O)n2C | 78.5% | 128% (inactive) | 78.5% (inactive) | 91.2% (inactive) | 84.9% (inactive) | 2.96% (inactive) | 81.9% | 84.9% | 0.26% (inactive) | 9% (inactive)
COc1ccc(-c2c(C(F)(F)F)oc3c(CN4CCN(C)CC4)c(O)ccc3c2=O)cc1 | 84.5% | 108% (inactive) | 84.5% (inactive) | 87.9% (inactive) | 102% (inactive) | -1.1% (inactive) | 103% | 102% | -2.67% (inactive) | -6.03% (inactive)
c1cnc2c(SCc3ccc(-c4nnco4)cc3)cccc2c1 | 98.5% | 101% (inactive) | 98.5% (inactive) | 80.7% (inactive) | 97.2% (inactive) | 12.1% (inactive) | 85.2% | 97.2% | -2.03% (inactive) | -12.4% (inactive)
COC(=O)c1sc(S(=O)(=O)Nc2ccc3cn[nH]c3c2)c(C(=O)OC)c1C | 97% | 93.5% (inactive) | 97% (inactive) | 77.6% (inactive) | 78.2% (inactive) | -12.4% (inactive) | 90.6% | 78.2% | -2.5% (inactive) | -6.55% (inactive)
CN(C)S(=O)(=O)c1ccc(C(=O)N2CCC(c3nc4ccccc4o3)CC2)cc1 | 82% | 83% (inactive) | 82% (inactive) | 95.1% (inactive) | 83% (inactive) | 8.86% (inactive) | 74.1% | 83% | -4.67% (inactive) | -6.07% (inactive)
CCOC(=O)c1ccccc1NC(=O)CSc1nc2c(c(=O)n(C)c(=O)n2C)n1C | 100% | 92% (inactive) | 100% (inactive) | 101% (inactive) | 92.4% (inactive) | 6.47% (inactive) | 85.9% | 92.4% | -1.58% (inactive) | 0.16% (inactive)
C=CCn1c(SCC(=O)c2cc(C)n(C(C)COC)c2C)nc2sc(C)c(C)c2c1=O (stereo not given) | 97.5% | 77% (inactive) | 97.5% (inactive) | 68.2% (inactive) | 82.8% (inactive) | 60.8% (active) | 21.9% | 82.8% | -8.77% (inactive) | -4.6% (inactive)
CCOC(=O)c1c(N)sn(-c2ccccc2)c1=S | 87% | 108% (inactive) | 87% (inactive) | 101% (inactive) | 85.3% (inactive) | -5.28% (inactive) | 90.6% | 85.3% | -0.9% (inactive) | 2.17% (inactive)

SMILES | viability [1] | Her2 level [2] | viability [3] | viability [4] | viability [5] | differential viability (reversal) ([6]; H69AR cells + 2 uM doxorubicin) | viability [6, 9] | viability [6, 10] | inhibition [7] | inhibition [8]
CC1CCN(S(=O)(=O)c2cn(CC(=O)N3CCN(C)CC3)c(=O)c3ccccc23)CC1 | 122% | 97% (inactive) | 122% (inactive) | 104% (inactive) | 97.4% (inactive) | 0.39% (inactive) | 97% | 97.4% | -1.69% (inactive) | -7.46% (inactive)
COCCNC(=O)Cn1nc(C(F)(F)F)c(Br)c1C | 118% | 104% (inactive) | 118% (inactive) | 90.4% (inactive) | 108% (inactive) | 15.8% (inactive) | 92.5% | 108% | -4.27% (inactive) | -0.81% (inactive)
Cc1cc2c(c(=O)o1)C(Cc1ccccc1)C(C#N)=C(N)O2 (stereo not given) | 94% | 96% (inactive) | 94% (inactive) | 87.2% (inactive) | 98.7% (inactive) | 21.6% (inactive) | 77.2% | 98.7% | 1.45% (inactive) | 1.8% (inactive)
CCOC(=O)N1CCN(C(=O)COc2ccc(Br)cc2Cl)CC1 | 96% | 112% (inactive) | 96% (inactive) | 117% (inactive) | 93.7% (inactive) | 2.46% (inactive) | 91.2% | 93.7% | -1.17% (inactive) | -5.33% (inactive)
Cc1nc2ccc(NC(=O)N3CCOCC3)cc2s1 | 87.5% | 79.5% (inactive) | 87.5% (inactive) | 93.8% (inactive) | 89.8% (inactive) | 4.26% (inactive) | 85.6% | 89.8% | -4.34% (inactive) | -1.27% (inactive)
O=C1N(CCCCN2C(=O)C3(OCCO3)c3ccccc32)c2ccccc2C12OCCO2 | 100% | 84.5% (inactive) | 100% (inactive) | 73.2% (inactive) | 84.9% (inactive) | 11.1% (inactive) | 73.7% | 84.9% | -0.39% (inactive) | 11.5% (inactive)
Cc1cc(OCC(=O)N2CCCC2)cc(C)c1Cl | 102% | 96% (inactive) | 102% (inactive) | 101% (inactive) | 89.6% (inactive) | 16.1% (inactive) | 73.5% | 89.6% | -6.8% (inactive) | -0.33% (inactive)
Cc1cccc(Nc2nc(N)nc(CN3CCC(C(N)=O)CC3)n2)c1C | 89% | 89% (inactive) | 89% (inactive) | 105% (inactive) | 98.1% (inactive) | 12.8% (inactive) | 85.2% | 98.1% | -5.58% (inactive) | -3.49% (inactive)
COc1ccc2nc(NC(=O)C3CCCN(S(=O)(=O)c4cccc5nsnc45)C3)sc2c1 (stereo not given) | 96.5% | 97.5% (inactive) | 96.5% (inactive) | 75% (inactive) | 83.1% (inactive) | -10.1% (inactive) | 93.2% | 83.1% | 4.53% (inactive) | -2.7% (inactive)
O=C(c1cccc(Cl)c1)N1CCN(Cc2ccncc2)CC1 | 92% | 96.5% (inactive) | 92% (inactive) | 96.2% (inactive) | 105% (inactive) | 9.47% (inactive) | 95.8% | 105% | -0.27% (inactive) | 6.89% (inactive)
Cc1cc(NC(c2cccnc2)c2c(C)[nH]c3ccccc23)no1 (stereo not given) | 97% | 76% (inactive) | 97% (inactive) | 85.1% (inactive) | 89% (inactive) | -8.09% (inactive) | 97% | 89% | -5.6% (inactive) | 3.61% (inactive)
COCCCN(C(C)=O)c1nc(-c2ccccc2)cs1 | 91% | 85.5% (inactive) | 91% (inactive) | 65.5% (inactive) | 94% (inactive) | 9.96% (inactive) | 84.1% | 94% | -7.81% (inactive) | -3.17% (inactive)
O=C(C1CC1)N(Cc1ccco1)c1nc(-c2ccccc2)cs1 | 96.5% | 108% (inactive) | 96.5% (inactive) | 81.4% (inactive) | 86.4% (inactive) | 1.75% (inactive) | 84.7% | 86.4% | -5.6% (inactive) | -8.36% (inactive)
Cc1ccc(CNC(=O)COC(=O)c2c(C)noc2C)cc1 | 99% | 121% (inactive) | 99% (inactive) | 97.4% (inactive) | 92.8% (inactive) | 7.25% (inactive) | 85.6% | 92.8% | -4.03% (inactive) | -14.2% (inactive)
CCOc1cc(NC(=O)c2ccco2)c(OCC)cc1NC(=O)CCC(=O)NCc1cccnc1 | 95.5% | 100% (inactive) | 95.5% (inactive) | 88.1% (inactive) | 86.1% (inactive) | -4.71% (inactive) | 90.8% | 86.1% | -1.43% (inactive) | -4.17% (inactive)
